{"source": "paper PMC3742633", "about": "(Molecular cancer therapeutics, 2013)", "key": {"[1]": {"system": "CT26 colon adenocarcinoma cells", "assay": "CT26 xenograft tumor growth", "type": "in vivo, Balb/C athymic mice", "conditions": "25 mg/kg i.p. every 3 days × 4; similarly to irinotecan"}, "SN12C": {"system": "SN12C", "assay": "NCI 60 cell line screen, Sulforhodamine B Assay", "type": "cell-based", "conditions": "Homo sapiens, 48 h", "procedure,_shortened": "(§1)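 Run through the National Cancer Institute 60 cell line screening service on its panel of 59 human cancer lines in vitro. Cytostatic/toxic effect was read as cellular protein content (sulforhodamine B) over 48 h.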"}, "CCRF-CEM": {"system": "CCRF-CEM", "assay": "NCI 60 cell line screen, Sulforhodamine B Assay", "type": "cell-based", "conditions": "Homo sapiens, 48 h", "procedure,_shortened": "(§2)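 Run through the NCI-60 screening service: human cancer cell lines exposed to test compound for 48 h. Growth read as cellular protein content by sulforhodamine B staining, and GI50 derived from this.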"}, "SF-295": {"system": "SF-295", "assay": "NCI 60 cell line screen, Sulforhodamine B Assay", "type": "cell-based", "conditions": "Homo sapiens, SF-295, 48 h", "procedure,_shortened": "as §2"}, "[2]": {"assay": "Pharmacokinetic profile after IV administration", "type": "in vivo, female C57Bl/6 mice", "conditions": "plasma", "procedure,_shortened": "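Test compound was given IV to female C57Bl/6 mice, with 8 time points and 3 animals per time point. Plasma was extracted with acetonitrile and analysed by LC-MS/MS on a polar reverse-phase column with a 0.5% formic acid acetonitrile/water mobile phase. Tmax, Cmax, volume of distribution, half-life, clearance, AUCs and MRT were calculated from the concentration–time data.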"}, "LLC tumors": {"system": "LLC tumors", "assay": "18F-FDG micro-PET imaging of LLC-bearing mice", "type": "in vivo, C57Bl/6 mice", "conditions": "25 mg/kg i.p. once, 45 minutes, normalized to FDG uptake in the cerebellum", "procedure,_shortened": "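Tumor-bearing mice were anesthetized with isoflurane and given 200 μCi FDG i.v. by tail vein. Baseline 15-min static micro-PET scans were taken 45 min after tracer (OSEM, 6 subsets/4 iterations). Tumor and cerebellum regions of interest were quantified in quadruplicate. 24 h later, test compound 25 mg/kg i.p. once, then re-scan 45 min later.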"}, "SNB-19": {"system": "SNB-19", "assay": "NCI 60 cell line screen, Sulforhodamine B Assay", "type": "cell-based", "conditions": "Homo sapiens, SNB-19, 48 h", "procedure,_shortened": "as §1"}, "NCI-H522": {"system": "NCI-H522", "assay": "NCI 60 cell line screen, Sulforhodamine B Assay", "type": "cell-based", "conditions": "Homo sapiens, NCI-H522, 48 h", "procedure,_shortened": "as §2"}, "CAKI-1": {"system": "CAKI-1", "assay": "NCI 60 cell line screen, Sulforhodamine B Assay", "type": "cell-based", "conditions": "Homo sapiens, CAKI-1, 48 h", "procedure,_shortened": "as §2"}, "[3]": {"conditions": "female, C57Bl/6, mouse, iv, 5 mg/kg"}}, "data": [{"compound": "O=C(C=Cc1ccc2ccccc2n1)c1ccncc1", "note": "[PFK15, 1-(4-pyridinyl)-3-(2-quinolinyl)-2-propen-1-one]", "values": [{"measurement": "growth of colon adenocarcinomas (CT26)", "setting": "[1]", "value": "suppressed the growth"}, {"measurement": "GI50", "setting": "SN12C", "value": 1.86, "unit": "µM"}, {"measurement": "GI50", "setting": "CCRF-CEM", "value": 3.8, "unit": "µM"}, {"measurement": "GI50", "setting": "SF-295", "value": 13.5, "unit": "µM"}, {"measurement": "AUC0-inf", "setting": "[2]; IV, C57Bl/6 mice", "value": 1804, "unit": "ng/h/mL"}, {"measurement": "Cmax", "setting": "[2]; [3]", "value": 3050, "unit": "ng/mL"}, {"measurement": "clearance", "setting": "[2]; [3]", "value": 46.2, "unit": "mL/min/kg"}, {"measurement": "half-life", "setting": "[2]; [3]", "value": 5.1, "unit": "h"}, {"measurement": "reduction in 18F-FDG uptake", "setting": "LLC tumors", "value": "~ 50%"}, {"measurement": "GI50", "setting": "SNB-19", "value": 4.57, "unit": "µM"}, {"measurement": "GI50", "setting": "NCI-H522", "value": 1.74, "unit": "µM"}, {"measurement": "GI50", "setting": "CAKI-1", "value": 11.5, "unit": "µM"}]}]}
